Laboratory results as given in ChEMBL document CHEMBL5661979, “Pharmacological inhibition of BMK1 suppresses tumor growth through promyelocytic leukemia protein” (Cancer Cell, 2010).

Assays:
[1] = molecular target: Serine/threonine-protein kinase greatwall (Homo sapiens, UniProt Q96GX5); experiment: Inhibition of MASTL in human HeLa cells lysate pre incubated for 15 mins followed by ATP acyl phosphate probe addition and measured after 10 mins by LC-MS/MS analysis; type: subcellular
[2] = Inhibition of KHS1/2 in human HeLa cells lysate at 10 uM pre incubated for 15 mins followed by ATP acyl phosphate probe addition and measured after 10 mins by LC-MS/MS analysis relative to control; settings: 25 min, condition cancer
[3] = molecular target: Dual specificity protein kinase CLK3 (Homo sapiens, UniProt P49761); experiment: Inhibition of CLK3 in human HeLa cells lysate pre incubated for 15 mins followed by ADP acyl phosphate probe addition and measured after 10 mins by LC-MS/MS analysis; type: subcellular
[4] = molecular target: Interleukin-1 receptor-associated kinase 1 (Homo sapiens, UniProt P51617); experiment: Inhibition of IRAK1 in human HeLa cells lysate pre incubated for 15 mins followed by ATP acyl phosphate probe addition and measured after 10 mins by LC-MS/MS analysis; type: subcellular
[5] = molecular target: Eukaryotic elongation factor 2 kinase (Homo sapiens, UniProt O00418); experiment: Inhibition of EEF2K in human HeLa cells lysate pre incubated for 15 mins followed by ATP acyl phosphate probe addition and measured after 10 mins by LC-MS/MS analysis; type: subcellular
[6] = molecular target: Calcium/calmodulin-dependent protein kinase type II subunit gamma (Homo sapiens, UniProt Q13555); experiment: Inhibition of CAMK2g in human HeLa cells lysate at 2 uM pre incubated for 15 mins followed by ADP acyl phosphate probe addition and measured after 10 mins by LC-MS/MS analysis relative to control; type: subcellular; settings: time 25.0 min
Procedure, shortened: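 KiNativ-type profiling in HeLa lysate (5 mg/mL total protein). Lysate preincubated 15 min with inhibitor at 50, 10, 2, 0.8 or 0 μM, then ATP or ADP acylphosphate probe added (5 μM final) for 10 min. Reaction stopped with urea and analysed by targeted MS, using up to four fragment ions per kinase peptide-probe conjugate. % inhibition calculated against untreated lysate. Duplicate reactions.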

[7] = molecular target: Cyclin-dependent kinase 2 (Homo sapiens, UniProt P24941); experiment: Inhibition of CDK2 in human HeLa cells lysate at 10 uM pre incubated for 15 mins followed by ATP acyl phosphate probe addition and measured after 10 mins by LC-MS/MS analysis relative to control; type: subcellular; settings: time 25.0 min
Procedure, shortened: (§1)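 KiNativ profiling in HeLa lysate (5 mg/mL total protein). Lysate incubated 15 min with inhibitor at 50, 10, 2, 0.8 or 0 μM. ATP or ADP acylphosphate probe then added (5 μM final) and reacted 10 min. Reaction stopped with urea and analysed by targeted MS, using up to four fragment ions per kinase peptide-probe conjugate. % inhibition taken against untreated lysate. Run in duplicate.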

[8] = molecular target: Cyclin-dependent kinase 13 (Homo sapiens, UniProt Q14004); experiment: Inhibition of CHED in human HeLa cells lysate pre incubated for 15 mins followed by ATP acyl phosphate probe addition and measured after 10 mins by LC-MS/MS analysis; type: subcellular; procedure, shortened: as §1
[9] = molecular target: Cyclin-dependent kinase 8/19 (Homo sapiens, UniProt P49336+Q9BWU1); experiment: Inhibition of CDK8/CDK11 in human HeLa cells lysate at 50 uM pre incubated for 15 mins followed by ATP acyl phosphate probe addition and measured after 10 mins by LC-MS/MS analysis relative to control; type: subcellular; settings: time 25.0 min; procedure, shortened: as §1
[10] = molecular target: Rho-associated protein kinase (Homo sapiens, UniProt O75116+Q13464); experiment: Inhibition of ROCK1/2 in human HeLa cells lysate at 2 uM pre incubated for 15 mins followed by ATP acyl phosphate probe addition and measured after 10 mins by LC-MS/MS analysis relative to control; type: subcellular; settings: time 25.0 min
[11] = molecular target: Epidermal growth factor receptor (Homo sapiens, UniProt P00533); experiment: Inhibition of EGFR in human HeLa cells lysate at 2 uM pre incubated for 15 mins followed by ATP acyl phosphate probe addition and measured after 10 mins by LC-MS/MS analysis relative to control; type: subcellular; settings: time 25.0 min
[12] = molecular target: MAP/microtubule affinity-regulating kinase 3 (Homo sapiens, UniProt P27448); experiment: Inhibition of MARK3 in human HeLa cells lysate pre incubated for 15 mins followed by ADP acyl phosphate probe addition and measured after 10 mins by LC-MS/MS analysis; type: subcellular
[13] = molecular target: T1, Serine/threonine-protein kinase Nek9 (Homo sapiens) (UniProt Q8TD19); experiment: Inhibition of NEK9 in human HeLa cells lysate at 10 uM pre incubated for 15 mins followed by ADP acyl phosphate probe addition and measured after 10 mins by LC-MS/MS analysis relative to control; type: subcellular; settings: time 25.0 min
T1 sequence (whole entry): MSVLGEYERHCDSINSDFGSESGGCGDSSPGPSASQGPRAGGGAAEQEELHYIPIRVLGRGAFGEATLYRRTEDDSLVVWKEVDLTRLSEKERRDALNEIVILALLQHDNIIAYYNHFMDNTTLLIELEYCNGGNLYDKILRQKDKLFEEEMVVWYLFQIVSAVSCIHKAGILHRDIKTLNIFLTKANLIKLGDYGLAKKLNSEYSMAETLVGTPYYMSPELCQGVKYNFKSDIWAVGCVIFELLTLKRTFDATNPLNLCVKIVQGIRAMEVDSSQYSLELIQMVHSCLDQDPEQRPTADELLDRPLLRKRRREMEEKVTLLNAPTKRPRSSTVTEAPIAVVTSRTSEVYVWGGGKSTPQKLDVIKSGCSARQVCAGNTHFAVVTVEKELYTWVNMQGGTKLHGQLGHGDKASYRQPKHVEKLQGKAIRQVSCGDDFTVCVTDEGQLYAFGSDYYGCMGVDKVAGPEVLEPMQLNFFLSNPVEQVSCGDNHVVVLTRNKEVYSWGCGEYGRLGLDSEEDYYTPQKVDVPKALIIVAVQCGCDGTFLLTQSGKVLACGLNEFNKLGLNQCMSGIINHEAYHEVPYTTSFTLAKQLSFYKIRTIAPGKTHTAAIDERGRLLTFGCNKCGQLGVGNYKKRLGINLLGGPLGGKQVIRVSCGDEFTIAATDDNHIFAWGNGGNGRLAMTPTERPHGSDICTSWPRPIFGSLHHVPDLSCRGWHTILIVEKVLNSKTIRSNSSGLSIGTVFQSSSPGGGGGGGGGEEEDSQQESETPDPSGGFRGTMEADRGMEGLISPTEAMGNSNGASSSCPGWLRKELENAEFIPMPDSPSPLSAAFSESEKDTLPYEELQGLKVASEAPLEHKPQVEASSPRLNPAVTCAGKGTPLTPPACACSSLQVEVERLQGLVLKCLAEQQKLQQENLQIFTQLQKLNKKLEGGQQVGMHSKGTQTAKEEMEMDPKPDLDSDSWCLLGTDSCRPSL

Serine/threonine-protein kinase greatwall, sequence (Q96GX5 whole entry): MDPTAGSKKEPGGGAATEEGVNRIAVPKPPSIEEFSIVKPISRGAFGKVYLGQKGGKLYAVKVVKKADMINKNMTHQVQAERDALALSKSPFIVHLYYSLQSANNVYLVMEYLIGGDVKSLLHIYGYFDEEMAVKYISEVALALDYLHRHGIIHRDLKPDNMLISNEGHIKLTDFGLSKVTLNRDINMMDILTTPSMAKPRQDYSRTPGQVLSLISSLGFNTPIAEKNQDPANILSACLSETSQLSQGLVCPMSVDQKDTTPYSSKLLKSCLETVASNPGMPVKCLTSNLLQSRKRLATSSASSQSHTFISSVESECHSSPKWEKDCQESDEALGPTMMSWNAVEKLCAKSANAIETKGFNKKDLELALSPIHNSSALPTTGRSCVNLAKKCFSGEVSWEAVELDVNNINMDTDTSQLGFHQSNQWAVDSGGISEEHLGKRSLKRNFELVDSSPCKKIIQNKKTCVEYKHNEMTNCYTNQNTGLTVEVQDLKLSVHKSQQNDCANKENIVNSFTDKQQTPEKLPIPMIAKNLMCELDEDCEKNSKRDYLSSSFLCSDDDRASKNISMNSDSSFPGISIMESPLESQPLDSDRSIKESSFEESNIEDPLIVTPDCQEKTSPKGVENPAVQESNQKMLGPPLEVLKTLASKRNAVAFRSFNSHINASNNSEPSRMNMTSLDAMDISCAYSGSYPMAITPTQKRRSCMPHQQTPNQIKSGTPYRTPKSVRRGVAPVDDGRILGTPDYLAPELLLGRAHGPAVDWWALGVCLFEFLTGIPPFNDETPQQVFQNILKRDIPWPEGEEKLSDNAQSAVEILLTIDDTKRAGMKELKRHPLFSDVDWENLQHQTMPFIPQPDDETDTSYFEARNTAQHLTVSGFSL
Dual specificity protein kinase CLK3, sequence (P49761 whole entry): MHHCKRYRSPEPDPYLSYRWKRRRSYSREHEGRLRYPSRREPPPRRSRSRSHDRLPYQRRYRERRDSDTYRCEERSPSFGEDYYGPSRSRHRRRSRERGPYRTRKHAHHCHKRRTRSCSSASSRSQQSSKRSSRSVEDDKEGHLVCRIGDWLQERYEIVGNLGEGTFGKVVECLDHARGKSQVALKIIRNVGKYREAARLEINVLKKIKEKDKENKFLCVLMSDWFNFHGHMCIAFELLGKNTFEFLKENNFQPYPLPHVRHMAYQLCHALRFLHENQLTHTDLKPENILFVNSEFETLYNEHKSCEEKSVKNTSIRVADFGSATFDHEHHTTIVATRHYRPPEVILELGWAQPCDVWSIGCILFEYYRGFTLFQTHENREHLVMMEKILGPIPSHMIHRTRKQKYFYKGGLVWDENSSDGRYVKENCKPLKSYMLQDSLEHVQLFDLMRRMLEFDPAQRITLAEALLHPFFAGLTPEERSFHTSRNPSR
Cyclin-dependent kinase 8/19, sequence (P49336 whole entry, looked up): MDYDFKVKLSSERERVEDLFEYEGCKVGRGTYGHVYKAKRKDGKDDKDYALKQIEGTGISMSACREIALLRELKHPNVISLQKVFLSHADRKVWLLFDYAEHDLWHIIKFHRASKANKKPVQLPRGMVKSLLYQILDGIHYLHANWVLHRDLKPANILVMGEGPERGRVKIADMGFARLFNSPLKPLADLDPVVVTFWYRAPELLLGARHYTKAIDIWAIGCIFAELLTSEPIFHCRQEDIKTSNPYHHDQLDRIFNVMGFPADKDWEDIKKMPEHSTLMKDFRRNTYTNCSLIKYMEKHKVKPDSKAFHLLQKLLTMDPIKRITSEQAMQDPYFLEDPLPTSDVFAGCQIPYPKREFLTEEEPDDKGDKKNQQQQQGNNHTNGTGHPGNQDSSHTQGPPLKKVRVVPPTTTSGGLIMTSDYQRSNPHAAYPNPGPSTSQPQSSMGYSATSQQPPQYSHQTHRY
Cyclin-dependent kinase 8/19, sequence (Q9BWU1 whole entry, looked up): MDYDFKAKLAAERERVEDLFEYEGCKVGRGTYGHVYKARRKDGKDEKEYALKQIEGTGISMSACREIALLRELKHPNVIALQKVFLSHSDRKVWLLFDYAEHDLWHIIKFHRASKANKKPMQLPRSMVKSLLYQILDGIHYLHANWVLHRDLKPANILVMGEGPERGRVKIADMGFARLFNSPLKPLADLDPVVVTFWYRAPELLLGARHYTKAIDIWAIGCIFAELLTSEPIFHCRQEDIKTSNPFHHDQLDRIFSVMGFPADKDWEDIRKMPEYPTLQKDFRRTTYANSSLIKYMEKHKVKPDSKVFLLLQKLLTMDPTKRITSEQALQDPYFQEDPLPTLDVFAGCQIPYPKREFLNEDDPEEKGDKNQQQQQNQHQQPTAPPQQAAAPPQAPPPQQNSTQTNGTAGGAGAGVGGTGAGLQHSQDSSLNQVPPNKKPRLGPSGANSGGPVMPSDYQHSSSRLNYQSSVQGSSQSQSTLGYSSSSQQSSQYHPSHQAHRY
MAP/microtubule affinity-regulating kinase 3, sequence (P27448 whole entry): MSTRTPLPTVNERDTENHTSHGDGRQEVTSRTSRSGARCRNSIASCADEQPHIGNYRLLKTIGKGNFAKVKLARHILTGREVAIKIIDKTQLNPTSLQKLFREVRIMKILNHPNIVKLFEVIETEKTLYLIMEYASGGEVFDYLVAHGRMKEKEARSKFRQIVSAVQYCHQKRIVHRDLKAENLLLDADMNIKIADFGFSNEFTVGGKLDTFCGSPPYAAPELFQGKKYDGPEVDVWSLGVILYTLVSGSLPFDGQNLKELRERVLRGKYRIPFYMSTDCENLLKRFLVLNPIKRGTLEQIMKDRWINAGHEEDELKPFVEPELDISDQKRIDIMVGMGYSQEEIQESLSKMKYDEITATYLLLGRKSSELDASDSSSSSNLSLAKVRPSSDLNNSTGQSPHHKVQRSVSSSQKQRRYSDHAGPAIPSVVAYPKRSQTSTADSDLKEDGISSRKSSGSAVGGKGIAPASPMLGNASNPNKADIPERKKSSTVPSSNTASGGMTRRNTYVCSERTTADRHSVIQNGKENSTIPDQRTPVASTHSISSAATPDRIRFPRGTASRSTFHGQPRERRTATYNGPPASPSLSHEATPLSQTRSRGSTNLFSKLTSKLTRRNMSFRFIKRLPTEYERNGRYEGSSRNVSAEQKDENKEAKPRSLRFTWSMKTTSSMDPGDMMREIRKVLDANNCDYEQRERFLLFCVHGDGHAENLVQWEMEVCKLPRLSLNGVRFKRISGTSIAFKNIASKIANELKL
Interleukin-1 receptor-associated kinase 1, sequence (P51617 whole entry): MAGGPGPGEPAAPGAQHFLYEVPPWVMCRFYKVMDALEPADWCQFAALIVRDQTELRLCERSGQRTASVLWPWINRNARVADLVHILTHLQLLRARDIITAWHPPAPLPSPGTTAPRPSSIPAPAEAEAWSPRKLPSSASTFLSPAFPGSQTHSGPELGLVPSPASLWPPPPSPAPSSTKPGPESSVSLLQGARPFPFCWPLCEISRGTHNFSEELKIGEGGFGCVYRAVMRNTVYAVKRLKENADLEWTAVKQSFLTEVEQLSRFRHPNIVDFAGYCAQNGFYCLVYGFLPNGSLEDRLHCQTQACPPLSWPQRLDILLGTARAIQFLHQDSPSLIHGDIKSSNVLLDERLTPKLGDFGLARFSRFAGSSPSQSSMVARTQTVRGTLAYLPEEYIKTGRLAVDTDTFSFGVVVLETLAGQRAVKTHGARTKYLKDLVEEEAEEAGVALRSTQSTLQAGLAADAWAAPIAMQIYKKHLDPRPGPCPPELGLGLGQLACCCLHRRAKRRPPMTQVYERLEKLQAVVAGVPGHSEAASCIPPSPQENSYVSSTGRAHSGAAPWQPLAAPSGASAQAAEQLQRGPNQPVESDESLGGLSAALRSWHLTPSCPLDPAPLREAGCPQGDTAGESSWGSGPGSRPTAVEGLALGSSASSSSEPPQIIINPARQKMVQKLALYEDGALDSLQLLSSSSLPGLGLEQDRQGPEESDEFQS
Calcium/calmodulin-dependent protein kinase type II subunit gamma, sequence (Q13555 whole entry, the tested form may be a part): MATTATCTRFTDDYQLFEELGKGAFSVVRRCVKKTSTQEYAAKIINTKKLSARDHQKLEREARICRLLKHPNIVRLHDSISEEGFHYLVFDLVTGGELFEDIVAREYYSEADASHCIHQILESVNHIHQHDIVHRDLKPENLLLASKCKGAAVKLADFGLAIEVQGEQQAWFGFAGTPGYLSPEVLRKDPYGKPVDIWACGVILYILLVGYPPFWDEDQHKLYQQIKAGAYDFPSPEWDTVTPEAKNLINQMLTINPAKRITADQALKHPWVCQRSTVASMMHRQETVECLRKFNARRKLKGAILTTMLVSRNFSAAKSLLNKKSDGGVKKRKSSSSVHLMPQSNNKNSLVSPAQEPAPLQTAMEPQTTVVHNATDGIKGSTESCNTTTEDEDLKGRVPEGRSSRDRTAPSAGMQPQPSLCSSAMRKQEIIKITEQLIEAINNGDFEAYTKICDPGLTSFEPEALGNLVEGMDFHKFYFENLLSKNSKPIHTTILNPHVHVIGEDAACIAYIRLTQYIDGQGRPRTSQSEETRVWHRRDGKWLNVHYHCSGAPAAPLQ

For `CCOc1cc(N2CCC(O)CC2)ccc1Nc1ncc2c(n1)N(C)c1ccccc1C(=O)N2C`, the IC50 [1] was > 50 µM, the inhibition at 10 µM [2] was -11.1% and the IC50 [3] was > 50 µM. For the same compound, the IC50 [4] was > 50 µM, the IC50 [5] was > 50 µM and the inhibition [6] was -2.2%. For the same compound, the inhibition [7] was 6%, the IC50 [8] was > 50 µM and the inhibition [9] was 7.7%. The inhibition [10] was 0.1%, the inhibition [11] was 2.5% and the IC50 [12] was > 50 µM. The inhibition [13] was 4.3%.
